ChEMBL document CHEMBL1148372 (J Med Chem, 2004)
Active and inactive are the calls of the source. The rule behind the calls is not given here.

What was measured:
D(4) dopamine receptor [1] = molecular target: T1, D(4) dopamine receptor (Homo sapiens, UniProt P21917); assay: In vitro EC50 tested on HEK293 cells co-transfected with human Dopamine receptor D4.4 using FLIPR assay; type: cell-based
T1 sequence (P21917 whole entry): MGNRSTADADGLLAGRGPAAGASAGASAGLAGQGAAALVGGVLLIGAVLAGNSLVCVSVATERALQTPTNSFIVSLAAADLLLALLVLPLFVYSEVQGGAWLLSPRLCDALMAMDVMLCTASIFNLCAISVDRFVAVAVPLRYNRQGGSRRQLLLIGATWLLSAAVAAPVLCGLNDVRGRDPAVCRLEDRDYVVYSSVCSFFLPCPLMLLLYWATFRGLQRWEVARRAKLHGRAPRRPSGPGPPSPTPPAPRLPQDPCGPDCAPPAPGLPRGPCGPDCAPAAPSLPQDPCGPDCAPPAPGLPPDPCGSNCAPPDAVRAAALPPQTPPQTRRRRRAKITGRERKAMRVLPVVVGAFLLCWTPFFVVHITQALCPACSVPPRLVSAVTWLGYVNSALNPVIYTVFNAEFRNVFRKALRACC
Summary of the method: (§1)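 HEK293 cells coexpressing human D4.4 receptor and Gαqo5, plated at 20 000 cells/well and grown 2 days. Loaded 1 h at 23 °C with 4 µM Fluo-4 plus 0.04% Pluronic F-127 in DPBS, washed four times. Compound added, fluorescence read over 3 min.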

[2] = molecular target: T2, D(4) dopamine receptor (Homo sapiens) (UniProt P21917); assay: In vitro efficacy tested on human Dopamine receptor D4.4 were co-expressed with GRqo5 in HEK293 cells using FLIPR assay (Efficacy relative to 10 uM dopamine); type: cell-based; summary of the method: as §1
T2 sequence (whole entry): T1 sequence (P21917 whole entry)

[3] = molecular target: T2, D(4) dopamine receptor (Homo sapiens); assay: In vitro efficacy tested on human D4.4 receptor were coexpressed with GRqo5 in HEK293 cells using FLIPR assay (Efficacy relative to 10 uM dopamine); type: cell-based; summary of the method: as §1
D(4) dopamine receptor [4] = molecular target: T1, D(4) dopamine receptor; assay: In vitro binding affinity tested on HEK293 cells co-transfected with human D4.4 receptor using [3H]spiperone as a radioligand […]; type: cell-based
Summary of the method: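 Competition binding to membranes from HEK-293 cells transfected with human D4.4, stored at −80 °C. Radioligand was 0.1 nM [3H]-spiperone, incubated 2 h in 50 mM Tris-HCl pH 7.4 with 5 mM KCl, 120 mM NaCl, 5 mM MgCl2 and 1 mM EDTA. Compounds were in buffer with 0.1% ascorbic acid. Samples were filtered through glass fibre and washed three times with cold Tris. Bound radioactivity was counted by scintillation to give Ki.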

D(4) dopamine receptor [5] = molecular target: T1, D(4) dopamine receptor; assay: In vitro inhibitory concentration tested on human D4.4 receptor in HEK293 cells using FLIPR assay; type: cell-based
Rattus norvegicus [6] = assay: In vivo maximal penile erection in rats 60 min after subcutaneous administration; type: functional
Summary of the method: (§2)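 Conscious male Wistar rats, adapted 60 min to a dim red-lit room, tested between 9:00 a.m. and 3:00 p.m. Dosed subcutaneously, then caged singly and observed directly for 60 min. Percent incidence is the share of animals with one or more erections; 8–30 animals per group. Maximally effective dose is the dose giving peak incidence, with significance versus control.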

Rattus norvegicus [7] = assay: In vivo maximal effective dose tested in rats for erection 60 min after subcutaneous administration; type: functional; summary of the method: as §2
D(4) dopamine receptor [8] = molecular target: T3, D(4) dopamine receptor (Rattus norvegicus, UniProt P30729); assay: In vitro effective concentration tested on HEK293 cells co-transfected with rat Dopamine receptor D4 using FLIPR assay; type: cell-based
T3 sequence (P30729 whole entry): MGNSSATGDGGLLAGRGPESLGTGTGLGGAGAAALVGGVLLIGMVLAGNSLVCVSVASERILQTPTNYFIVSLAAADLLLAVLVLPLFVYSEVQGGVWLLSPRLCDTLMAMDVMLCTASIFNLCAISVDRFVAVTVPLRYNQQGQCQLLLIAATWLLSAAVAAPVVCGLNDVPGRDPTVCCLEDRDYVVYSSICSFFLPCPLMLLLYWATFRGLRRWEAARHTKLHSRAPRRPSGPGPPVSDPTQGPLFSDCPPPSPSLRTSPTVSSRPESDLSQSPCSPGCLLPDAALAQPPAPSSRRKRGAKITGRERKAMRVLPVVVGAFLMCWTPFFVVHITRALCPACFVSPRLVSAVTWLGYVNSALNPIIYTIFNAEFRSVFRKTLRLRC

[9] = molecular target: D(2) dopamine receptor (Rattus norvegicus) (UniProt P61169); assay: In vitro efficacy tested on rat Dopamine receptor D2 were co-expressed with GRqo5 in HEK293 cells using FLIPR assay (Efficacy relative to 10 uM dopamine); type: cell-based
Chain of D(2) dopamine receptor (Rattus norvegicus) (P61169 whole entry): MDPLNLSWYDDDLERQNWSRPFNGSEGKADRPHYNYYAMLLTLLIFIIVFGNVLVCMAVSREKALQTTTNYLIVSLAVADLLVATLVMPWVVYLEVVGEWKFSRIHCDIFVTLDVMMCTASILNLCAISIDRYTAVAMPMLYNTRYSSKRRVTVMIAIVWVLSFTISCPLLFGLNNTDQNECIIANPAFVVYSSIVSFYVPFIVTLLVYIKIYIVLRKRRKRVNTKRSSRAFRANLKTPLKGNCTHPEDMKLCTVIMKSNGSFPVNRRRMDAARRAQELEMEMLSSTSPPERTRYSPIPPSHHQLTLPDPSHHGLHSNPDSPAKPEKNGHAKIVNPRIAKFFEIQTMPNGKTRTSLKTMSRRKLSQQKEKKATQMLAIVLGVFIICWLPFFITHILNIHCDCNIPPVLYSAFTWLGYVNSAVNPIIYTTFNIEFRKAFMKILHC

D(4) dopamine receptor [10] = molecular target: T1, D(4) dopamine receptor; assay: In vitro effective concentration tested on HEK293 cells co-transfected with human D4.4 receptor using FLIPR assay; type: cell-based
Summary of the method: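 Human D4.4 receptor co-expressed with Gαqo5 in HEK293 cells, plated at 20 000 cells/well and grown 2 days. Loaded with 4 µM Fluo-4 and 0.04% Pluronic F-127 in DPBS with glucose and pyruvate for 1 h at 23 °C, then washed. Compound added and fluorescence read over 3 min on FLIPR. […] EC50 is the concentration giving half-maximal response.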

EC50 (D(4) dopamine receptor [1]) [nM] | Efficacy [2] [%] | Efficacy [3] | SMILES | further results
52 | 43 |  | C[C@H]1CN(c2ccccn2)CCN1Cc1nc2ccccc2[nH]1 | 
 |  | inactive | O=C(N1CCCC1)n1c(CN2CCN(c3ccccn3)CC2)nc2ccccc21 | 
 |  | inactive | c1ccc(Cn2c(CN3CCN(c4ccccn4)CC3)nc3ccccc32)cc1 | 
 |  |  | Cc1ccc(N2CCN(Cc3nc4ccccc4[nH]3)CC2)cc1C | Ki (D(4) dopamine receptor [4]): 1.5 nM; IC50 (D(4) dopamine receptor [5]): 5 nM
64 | 34 |  | C[C@@H]1CN(c2ccccn2)CCN1Cc1nc2ccccc2[nH]1 | 
136 | 27 |  | CS(=O)(=O)c1cccnc1N1CCN(Cc2nc3ccccc3[nH]2)CC1 | 
 |  | inactive | Oc1ccccc1N1CCN(Cc2nc3ccccc3[nH]2)CC1 | 
 |  | inactive | c1cnnc(N2CCN(Cc3nc4ccccc4[nH]3)CC2)c1 | 
 |  |  | CN1CCc2cccc3c2[C@H]1Cc1ccc(O)c(O)c1-3 [APOMORPHINE] | Activity (Rattus norvegicus [6]): 91%; Effective dose (Rattus norvegicus [7]): 0.1 µM/kg; EC50 (D(4) dopamine receptor [8]): 5.5 nM; Efficacy [9]: 103%
 |  | inactive | FC(F)(F)c1ccnc(N2CCN(Cc3nc4ccccc4[nH]3)CC2)n1 | 
13.9 | 50 |  | N#Cc1cccnc1N1CCN(Cc2nc3ccccc3[nH]2)CC1 | 
3.9 | 40 |  | O=[N+]([O-])c1ccccc1N1CCN(Cc2nc3ccccc3[nH]2)CC1 | 
23 | 62 |  | c1ccc(N2CCN(CCc3nc4ccccc4[nH]3)CC2)nc1 | 
 |  | inactive | Cn1c(CN2CCN(c3ccccn3)CC2)nc2ccccc21 | 
7.2 | 39 |  | Clc1ccccc1N1CCN(Cc2nc3ccccc3[nH]2)CC1 | 
 |  | inactive | CCn1c(CN2CCN(c3ccccn3)CC2)nc2ccccc21 | 
8 | 57 |  | Fc1ccc2[nH]c(CN3CCN(c4ccccn4)CC3)nc2c1 | Activity (Rattus norvegicus [6]): 75%; Effective dose (Rattus norvegicus [7]): 0.01 µM/kg
 |  | inactive | Clc1cccnc1N1CCN(Cc2nc3ccccc3[nH]2)CC1 | 
 |  | inactive | COc1ccc2[nH]c(CN3CCN(c4ccccn4)CC3)nc2c1 | 
12.4 | 48 |  | COc1ccccc1N1CCN(Cc2nc3ccccc3[nH]2)CC1 | Activity (Rattus norvegicus [6]): 60%; Effective dose (Rattus norvegicus [7]): 0.01 µM/kg
416 | 37 |  | Brc1cc(Br)c2[nH]c(CN3CCN(c4ccccn4)CC3)nc2c1 | Activity (Rattus norvegicus [6]): 60%; Effective dose (Rattus norvegicus [7]): 0.03 µM/kg

EC50 (D(4) dopamine receptor [1]) [nM] | Efficacy [2] [%] | Efficacy [3] | SMILES | further results
 |  |  | NCCc1ccc(O)c(O)c1 [DOPAMINE] | EC50 (D(4) dopamine receptor [8]): 2.4 nM; Efficacy [9]: 100%
25 | 31 |  | CCOc1ccccc1N1CCN(Cc2nc3ccccc3[nH]2)CC1 | 
44.8 | 49 |  | c1cnc(N2CCN(Cc3nc4ccccc4[nH]3)CC2)nc1 | Activity (Rattus norvegicus [6]): 85%; Effective dose (Rattus norvegicus [7]): 0.1 µM/kg
 |  | inactive | O=[N+]([O-])c1cccnc1N1CCN(Cc2nc3ccccc3[nH]2)CC1 | 
14.6 | 46 |  | N#Cc1ccccc1N1CCN(Cc2nc3ccccc3[nH]2)CC1 | Activity (Rattus norvegicus [6]): 65%; Effective dose (Rattus norvegicus [7]): 0.003 µM/kg
 |  | inactive | CCc1ccccc1N1CCN(Cc2nc3ccccc3[nH]2)CC1 | 
 |  | inactive | Clc1ccc(N2CCN(Cc3nc4ccccc4[nH]3)CC2)nn1 | 
 |  | inactive | CCc1cnc(N2CCN(Cc3nc4ccccc4[nH]3)CC2)nc1 | 
 |  |  | Cc1ccc(C)c(N2CCN(Cc3nc4ccccc4[nH]3)CC2)c1 | Ki (D(4) dopamine receptor [4]): 3.8 nM; IC50 (D(4) dopamine receptor [5]): 1 nM
 |  | inactive | CN(C)C(=O)n1c(CN2CCN(c3ccccn3)CC2)nc2ccccc21 | 
 |  | inactive | c1ccc(Cc2ccccc2N2CCN(Cc3nc4ccccc4[nH]3)CC2)nc1 | 
24 | 27 |  | Fc1cccnc1N1CCN(Cc2nc3ccccc3[nH]2)CC1 | Activity (Rattus norvegicus [6]): 75%; Effective dose (Rattus norvegicus [7]): 0.01 µM/kg
14.7 | 42 |  | Fc1ccccc1N1CCN(Cc2nc3ccccc3[nH]2)CC1 | Activity (Rattus norvegicus [6]): 70%; Effective dose (Rattus norvegicus [7]): 0.01 µM/kg
 |  | inactive | Cc1cccc(C)c1N1CCN(Cc2nc3ccccc3[nH]2)CC1 | 
 |  | inactive | CC(C)n1c(CN2CCN(c3ccccn3)CC2)nc2ccccc21 | 
86 | 42 |  | CSc1ccccc1N1CCN(Cc2nc3ccccc3[nH]2)CC1 | 
36.2 | 36 |  | Cc1cccc(N2CCN(Cc3nc4ccccc4[nH]3)CC2)n1 | Activity (Rattus norvegicus [6]): 62%; Effective dose (Rattus norvegicus [7]): 0.03 µM/kg
 |  | inactive | Oc1ccc(N2CCN(Cc3nc4ccccc4[nH]3)CC2)nn1 | 
100 | 34 |  | COc1ccccc1C1CCN(Cc2nc3ccccc3[nH]2)CC1 | 
14 | 51 |  | c1ccc(C2CCN(Cc3nc4ccccc4[nH]3)CC2)nc1 | 

SMILES | EC50 (D(4) dopamine receptor [1]) [nM] | Efficacy [2] [%] | Efficacy [3] | further results
C1=C(c2ccccc2)CCN(Cc2nc3ccccc3[nH]2)C1 |  | 48 |  | EC50 (D(4) dopamine receptor [10]): 228 nM
C1=C(c2ccccn2)CCN(Cc2nc3ccccc3[nH]2)C1 |  | 63 |  | Activity (Rattus norvegicus [6]): 75%; Effective dose (Rattus norvegicus [7]): 0.03 µM/kg; EC50 (D(4) dopamine receptor [10]): 11 nM
